Rows were chosen to be rich in hits. Some 3.7% of all compounds tested hit in one or more screens of this group.
MDM2 E3 inh – inhibitors of human Mdm2 E3 ubiquitin ligase; signal enhancement, % at 5 µM; Q00987; cell-based MDM2 ubiquitination luciferase reporter, 2 h; 0 = plate control, 100 = twice control, blank-subtracted; 210,000 tested, 0.11% active; AID 1230;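 active = signal enhancement of 30% or more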;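 also: luminescence tracks abundance of the self-degrading MDM2-luciferase fusion protein; higher signal means inhibition of MDM2 E3 ligase activity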
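Buffer or medium: Cells held in DMEM | Assay system: Stable mammalian line carrying autodegrading MDM2–luciferase fusion reporter | Quantity: 2000 cells/well | Times: 4 h settle plus 2 h compound, 37 °C | Doses: One concentration, 5 µM, with 0.2% DMSO | Technique: Luminescence with SteadyLite reagent, 15 min at room temperature | Benchmarks: Plate controls and plate blanks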
XBP1 UPR activ – activators of adaptive arm of unfolded protein response (XBP1); CHO-XBP1 luciferase reporter, IRE1-XBP1 UPR activation, luminescence; percent of tunicamycin response, DMSO as zero; activation, % at 20 µM; 330,000 tested, 0.33% active;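 active = versus positive control, 20 µM dose yields 30% or more activation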;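 also: 100% = tunicamycin at 10 µg/mL and 0% = DMSO only wells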
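Material: IRE1-XBP1 luciferase reporter CHO line / Quantity: one thousand reporter cells per well / Buffer or medium: F12 with 10% serum / Compound: 20 µM single concentration, DMSO 1% / Times: 6 h treatment, 37 °C / Detection: Steady-Glo luciferase glow luminescence, 10 min after reagent addition / Benchmarks: tunicamycin high, DMSO low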
UPR CHOP act – activators of apoptotic arm of unfolded protein response (CHOP); 330,000 tested, 0.34% active; activation, % at 10 µM; CHO-CHOP luciferase reporter, UPR activation, luminescence; percent of tunicamycin response over DMSO baseline; AID 449763;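 active = at 10 µM dose, activation of 40% or more, normalized to positive control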;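 also: 100% = tunicamycin at 10 µg/mL and 0% = DMSO alone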
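System: CHO CHOP reporter cells. Amount: 500 cells per well. Buffer or medium: F12 medium, 10% FBS. Compound dosing: one dose, 10 µM in 0.5% DMSO. Incubation: 6 h compound exposure at 37 °C after overnight seeding. Technique: Steady-Glo luciferase luminescence. Benchmarks: tunicamycin and DMSO controls.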
Beta2AR agonist – activates human beta-2 adrenergic receptor causing internalization. P07550. Am2.2-beta2AR cells, FAP receptor internalization, flow cytometry. response, % (concentration not given with the values). 340,000 tested, 0.43% active. AID 504454;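 active = response above a set limit, near 3 SD of response in nonfluorescent compounds, cut at about 42% in these data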
Mdm2-MdmX inh – human Mdm2/MdmX binding inhibition | O15151+Q00987 | 330,000 tested, 3% active | AID 485346 | SaOS-2 split-luciferase Mdm2/MdmX complementation, luminescence | inhibition, % at 8 µM;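 active = inhibition of at least 50% at 8 µM in the primary screen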
Target sequence (O15151 whole entry, looked up): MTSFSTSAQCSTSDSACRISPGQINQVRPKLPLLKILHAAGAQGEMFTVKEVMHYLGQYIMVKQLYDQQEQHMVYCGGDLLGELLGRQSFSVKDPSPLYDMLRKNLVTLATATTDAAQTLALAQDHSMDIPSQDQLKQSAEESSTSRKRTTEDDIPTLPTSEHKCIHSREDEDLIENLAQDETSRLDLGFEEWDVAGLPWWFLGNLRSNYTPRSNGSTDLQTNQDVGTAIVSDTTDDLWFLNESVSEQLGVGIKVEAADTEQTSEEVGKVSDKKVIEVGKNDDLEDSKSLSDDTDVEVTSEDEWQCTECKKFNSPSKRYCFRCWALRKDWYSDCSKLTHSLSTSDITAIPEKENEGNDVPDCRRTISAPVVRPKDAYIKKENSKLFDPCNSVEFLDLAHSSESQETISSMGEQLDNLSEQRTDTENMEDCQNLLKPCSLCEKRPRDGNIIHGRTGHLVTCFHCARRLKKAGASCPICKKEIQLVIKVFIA
Target sequence (Q00987 whole entry, looked up): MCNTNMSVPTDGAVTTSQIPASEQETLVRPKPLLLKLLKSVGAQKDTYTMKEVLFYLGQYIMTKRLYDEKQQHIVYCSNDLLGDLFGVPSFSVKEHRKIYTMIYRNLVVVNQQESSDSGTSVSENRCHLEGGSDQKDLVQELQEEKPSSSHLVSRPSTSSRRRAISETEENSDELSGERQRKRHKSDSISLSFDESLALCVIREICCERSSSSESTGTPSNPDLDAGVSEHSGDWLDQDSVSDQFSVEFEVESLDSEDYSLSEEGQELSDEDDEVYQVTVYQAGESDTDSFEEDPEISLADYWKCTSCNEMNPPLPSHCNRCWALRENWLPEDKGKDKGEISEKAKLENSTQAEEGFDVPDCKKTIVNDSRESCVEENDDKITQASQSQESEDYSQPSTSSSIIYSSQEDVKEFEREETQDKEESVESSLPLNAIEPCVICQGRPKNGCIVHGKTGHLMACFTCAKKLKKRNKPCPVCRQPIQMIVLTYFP
Dynein cargo inh – dynein cargo transport inhibition; z-score, hits read low; 220,000 tested, 0.47% active; AID 1381; 3617.4 mouse cells, GR-EGFP nuclear translocation imaging; test concentration mostly 20 µM; stimulated with dexamethasone, 1 µM; active compounds read low;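 active = plate z-score of nuclear minus cytoplasmic receptor signal below a set negative limit, without overly bright fluorescence or cell loss, cut at about -3.5 in these data, passing the limit was not always enough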;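 also: z-score of nuclear minus cytoplasmic ring GR-EGFP intensity difference per well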
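medium = tetracycline-free induction medium containing charcoal-stripped FBS | also added = 1.0 µM final dexamethasone stimulus | schedule = 48 h induction, 1 h compound, 30 min dex at 37 °C | technique = fixed, Hoechst-stained cells imaged at 10x for EGFP | measure = GR-EGFP nuclear translocation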
Mdm2 MdmX conf – human Mdm2/MdmX binding inhibition, confirmed. shares compounds with Mdm2-MdmX inh. luminescent assay. 10,000 tested, 55% active. inhibition, % at 8 µM; in the data active = inhibition above about 40%
FLuc counter – full-length luciferase inhibition in Mdm2/MdmX counter-screen; SaOS-2 full-length luciferase counterscreen, luminescence; shares compounds with Mdm2-MdmX inh; AID 504607; 6,200 tested, 77% active; inhibition, % at 8 µM;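 active = mean inhibition at 8 µM reaching about 37%, which flags the compound as non-specific, limit read from the data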;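 also: p53-null SaOS-2 cells with luciferase driven by a doxycycline-inducible promoter; compound on cells about two nights before reading with doxycycline added after day one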
An asterisk follows results filed as active; . = not tested or not shown.

SMILES	MDM2 E3 inh	XBP1 UPR activ	UPR CHOP act	Beta2AR agonist	Mdm2-MdmX inh	Dynein cargo inh	Mdm2 MdmX conf	FLuc counter
CCOc1cc(CNCCN2CCOCC2)ccc1OCc1ccccc1Cl	-4	-1	2	2	25	-0.2	.	.
O=C(Nc1ccc2c(c1)OCO2)C(c1ccc(Cl)cc1)N1CCC2(CC1)OCCO2 (stereo unspecified)	-13	1	-1	18	3	-0.4	.	.
CC(C(=O)NCCSCc1cccc(Cl)c1)N(c1ccccc1)S(C)(=O)=O (stereo unspecified)	.	-2	0	3	-23	.	.	.
CCOC(=O)c1ccc(S(=O)(=O)N2CCN(CCc3ccncc3)CC2)cc1	.	-1	1	1	6	.	.	.
O=C(Cn1c(=O)oc2cc(S(=O)(=O)N3CCCCC3)ccc21)N1CCc2ccccc21	8	35*	22	9	59*	-0.87	0	.
Cc1ccc(-n2ncc3c(SCc4ccccn4)ncnc32)c(C)c1	2	0	5	-6	84*	-0.68	78*	28
CCc1cc(SC#N)cc(C)c1NC(=O)CCl	-4	11	5	47*	81*	3.5	41*	55*
COc1ccc(C(=O)N2CCC3(CC2)NCCc2[nH]cnc23)cc1	.	0	-1	1	28	.	.	.
CCCCCC(=O)Nc1ccc(N2CCOCC2)c(S(=O)(=O)Nc2ccc(OC)cc2)c1	.	-3	3	6	15	.	.	.
COC(=O)C1=C(C)N(Cc2ccccc2)C(=NCc2cccc(C(F)(F)F)c2)N[C@H]1c1cccc(C(F)(F)F)c1	.	-7	35	32	100*	.	100*	49*
COc1ccc(-c2ccc(OC)c([C@H]3[C@H]4C=CC[C@@H](C)[C@@H]4C(=O)N3Cc3ccccc3)c2)cc1C	10	0	1	-1	12	0.047	.	.
CCN(CC)S(=O)(=O)c1ccc(C(=O)NCc2n[nH]c(=S)n2-c2ccc(Cl)c(Cl)c2)cc1	-1	4	0	-3	-4	-0.81	.	.
c1ccc(COc2ncnc3c2ncn3CCCNCc2ccc3c(c2)OCO3)cc1	.	.	.	-3	.	.	.	.
Cc1nc2ncccn2c1-c1csc(Nc2ccc(O)cc2)n1	-17	-2	0	-20	72*	2	68*	66*
COc1ccc(Oc2cn[nH]c2-c2ccc(O)cc2O)cc1	-10	2	-3	7	1	-0.72	.	.
O=C(CCC(=O)N1CCOc2ccc(Cl)cc21)NCCCN1CCC(Cc2ccccc2)CC1	.	2	-1	13	83*	.	50*	95*
CC1=C(C(=O)OCc2ccccc2)C(c2ccccc2[N+](=O)[O-])NC(=O)N1C (stereo unspecified)	.	-1	1	3	3	.	.	.
COc1ccc(NC(=O)NCCCCc2ccccc2)c(OC)c1	.	-4	-1	-3	58*	.	23	.
CC(C)(C)NC(=O)C(c1ccc(-c2ccccc2)cc1)N(C[C@H]1CC[C@@H]([C@@H]2CC[C@H](CO)O2)O1)C(=O)c1ccc(C(C)(C)C)cc1 (stereo partly specified)	.	11	7	0	68*	.	0	.
CCCn1c(NC(=O)c2ccc(Cl)c(S(=O)(=O)N3CCCC3)c2)nc2ccccc21	-5	8	22	-4	81*	-0.47	69*	43*
Cc1c(C(=O)N2CCOCC2)[nH]c2c1C(=O)CC(c1ccccc1Cl)C2 (stereo unspecified)	6	5	0	14	73*	0.52	56*	59*
N/C(=N\c1nc2ccccc2o1)NC(=O)c1ccc(Cl)cc1	0	2	1	-14	23	2.9	.	.
Cc1ccn2c(Nc3ccccc3C)c(-c3ccccn3)nc2c1	8	11	16	11	85*	-0.063	52*	32
Cc1cc(/C=N/NC(N)=S)c(C)n1-c1ccc(Cl)c(Cl)c1	-11	23	5	10	17	1.4	.	.
O=[N+]([O-])c1cccc(N/N=C/c2ccc(N3CCOCC3)cc2)c1	.	6	2	11	-77	.	.	.
CCOC(=O)c1c2c(n(Cc3ccccc3)c1C)C(=O)C(=O)c1ccccc1-2	.	.	.	10	.	.	.	.
Cc1ccccc1OCCNc1cc(N2CC(C)NC(C)C2)ccc1[N+](=O)[O-] (stereo unspecified)	-7	5	2	21	80*	0.26	30	.
O=C(/C=C/c1cn(CC(O)CN2CCCCC2)c2ccccc12)c1ccccc1 (stereo unspecified)	-8	.	.	21	.	-0.59	.	.
c1ccc2c(c1)N1CCCN=C1N2CCN1CCCCC1	-14	-2	-3	-7	7	-0.3	.	.
CCCn1c(SCC(=O)Nc2nc(-c3ccc(OC)cc3)cs2)nc2c1c(=O)n(C)c(=O)n2C	-7	17	30	15	68*	-0.21	13	.

Source: PubChem BioAssay (several laboratories)
